Experiment [1] in a line: Inhibition of HCV NS3 protease by FRET assay. On the set-up: species or system Hepacivirus hominis. The method in brief: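 Buffer was 50 mM HEPES pH 7.5, 10 mM DTT, 40% glycerol, 0.1% n-octyl-β-D-glucoside and 3.3% DMSO. Reaction was started with FRET substrate Ac-DED(Edans)EEAbu[COO]ASK(Dabcyl)-NH2. Ki was obtained by non-linear regression.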
Experiment [2] addresses NS3 protease (Hepatitis C virus subtype 1b, UniProt Q0ZMF1, A156T). In words: Inhibition of HCV NS3 protease A156T mutant by FRET assay. More on the design: species or system Hepacivirus hominis. The method in brief:
(§1)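 Buffer was 50 mM HEPES pH 7.5, 10 mM DTT, 40% glycerol, 0.1% n-octyl-β-D-glucoside and 3.3% DMSO. Reaction started with the FRET substrate Ac-DED(Edans)EEAbu[COO]ASK(Dabcyl)-NH2. Ki derived by non-linear regression.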

Experiment [3] addresses NS3 protease (Hepacivirus C, UniProt C1KIQ2, D168V). Briefly: Inhibition of HCV NS3 protease D168V mutant by FRET assay. More on the design: species or system Hepacivirus hominis. The method in brief: as §1
A further experiment concerns Hepatitis C virus. Briefly: Antiviral activity against HCV 1B […] by firefly luciferase reporter gene assay. Format: functional, organism-based, Hepacivirus hominis. To be noted: genotype 1b, Huh-7.

For 20 molecules, Ki and EC50 results are on record in ChEMBL document CHEMBL1177656, “Improved P2 phenylglycine-based hepatitis C virus NS3 protease inhibitors with alkenylic prime-side substituents” (Bioorg Med Chem, 2010).

With `C=CCCCS(=O)(=O)NC(=O)[C@H](CCC)NC(=O)[C@@H](NC(=O)[C@@H](NC(=O)OC(C)(C)C)C(C)(C)C)c1ccc(Oc2cc(-c3ccccc3)nc3cc(OC)ccc23)c(C=C)c1`, the values for the Ki (in experiment [1]; at NS3 protease [2]; at NS3 protease [3]) were 63 nM, 180 nM and 140 nM, respectively. Further, the EC50 with Hepatitis C virus is above 10000 nM.
With `C=CCCCS(=O)(=O)NC(=O)[C@H](CCC)NC(=O)[C@H](NC(=O)[C@@H](NC(=O)OC(C)(C)C)C(C)(C)C)c1ccc(Oc2cc(-c3ccccc3)nc3cc(OC)ccc23)c(C=C)c1`, the results for the Ki (in experiment [1]; at NS3 protease [2]; at NS3 protease [3]) were 48 nM, 86 nM and 380 nM, respectively. This molecule yielded an EC50 in the experiment on Hepatitis C virus of 8900 nM.
For `C=CCCCCS(=O)(=O)NC(=O)[C@H](CCC)NC(=O)[C@@H](NC(=O)[C@@H](NC(=O)OC(C)(C)C)C(C)(C)C)c1ccc(Oc2cc(-c3ccccc3)nc3cc(OC)ccc23)c(C=C)c1`, the Ki in experiment [1] amounted to 120 nM; on NS3 protease [2] it was 380 nM; at NS3 protease [3], 390 nM. The molecule further came in with an EC50 with Hepatitis C virus above 10000 nM.
The matching figures for `C=CCCCCS(=O)(=O)NC(=O)[C@H](CCC)NC(=O)[C@H](NC(=O)[C@@H](NC(=O)OC(C)(C)C)C(C)(C)C)c1ccc(Oc2cc(-c3ccccc3)nc3cc(OC)ccc23)c(C=C)c1`: 100 nM, 270 nM, 530 nM and 4700 nM.
For the molecule `C=CCC1(S(=O)(=O)NC(=O)[C@H](CCC)NC(=O)[C@@H](NC(=O)[C@@H](NC(=O)OC(C)(C)C)C(C)(C)C)c2ccc(Oc3cc(-c4ccccc4)nc4cc(OC)ccc34)c(C=C)c2)CC1`, the affinity in experiment [1] corresponds to a Ki of 330 nM.
Same read-out and setting: for `C=CCC1(S(=O)(=O)NC(=O)[C@H](CCC)NC(=O)[C@H](NC(=O)[C@@H](NC(=O)OC(C)(C)C)C(C)(C)C)c2ccc(Oc3cc(-c4ccccc4)nc4cc(OC)ccc34)c(C=C)c2)CC1` the value was 190 nM.
On the same count and under the same terms, for `C=Cc1cc([C@H](NC(=O)[C@@H](NC(=O)OC(C)(C)C)C(C)(C)C)C(=O)N[C@@H](CCC)C(=O)NS(=O)(=O)c2ccccc2)ccc1Oc1cc(-c2ccccc2)nc2cc(OC)ccc12` the value was 290 nM; for `C=Cc1cc([C@@H](NC(=O)[C@@H](NC(=O)OC(C)(C)C)C(C)(C)C)C(=O)N[C@@H](CCC)C(=O)NS(=O)(=O)c2ccccc2)ccc1Oc1cc(-c2ccccc2)nc2cc(OC)ccc12`, 130 nM.
`C=Cc1cc([C@H](NC(=O)[C@@H](NC(=O)OC(C)(C)C)C(C)(C)C)C(=O)N[C@@H](CCC)C(=O)NS(=O)(=O)c2ccccc2C=C)ccc1Oc1cc(-c2ccccc2)nc2cc(OC)ccc12`: the Ki in experiment [1] came to 120 nM; on NS3 protease [2], 250 nM; at NS3 protease [3], 450 nM. The molecule also registered an EC50 in the experiment with Hepatitis C virus above 10000 nM.
The matching figures for `C=Cc1cc([C@@H](NC(=O)[C@@H](NC(=O)OC(C)(C)C)C(C)(C)C)C(=O)N[C@@H](CCC)C(=O)NS(=O)(=O)c2ccccc2C=C)ccc1Oc1cc(-c2ccccc2)nc2cc(OC)ccc12`: 47 nM, 180 nM, 230 nM and 5400 nM.
In turn, `C=CCc1ccccc1S(=O)(=O)NC(=O)[C@H](CCC)NC(=O)[C@@H](NC(=O)[C@@H](NC(=O)OC(C)(C)C)C(C)(C)C)c1ccc(Oc2cc(-c3ccccc3)nc3cc(OC)ccc23)c(C=C)c1` showed an inhibition constant (Ki) in experiment [1] of 140 nM. Further, the EC50 with Hepatitis C virus is above 10000 nM.
For the molecule `C=CCc1ccccc1S(=O)(=O)NC(=O)[C@H](CCC)NC(=O)[C@H](NC(=O)[C@@H](NC(=O)OC(C)(C)C)C(C)(C)C)c1ccc(Oc2cc(-c3ccccc3)nc3cc(OC)ccc23)c(C=C)c1`, in experiment [1], the affinity corresponds to a Ki of 35 nM. This molecule registered an EC50 with Hepatitis C virus of 3000 nM.
`C=CCCCS(=O)(=O)NC(=O)[C@H](CCC)NC(=O)[C@@H]1C[C@@H](Oc2cc(-c3ccccc3)nc3cc(OC)ccc23)CN1C(=O)[C@@H](NC(=O)OC(C)(C)C)C(C)(C)C`: in experiment [1], the Ki was 300 nM.
As for `CCC[C@H](NC(=O)[C@@H](NC(=O)[C@@H](NC(=O)OC(C)(C)C)C(C)(C)C)c1ccc(Oc2cc(-c3ccccc3)nc3cc(OC)ccc23)cc1)C(=O)NS(=O)(=O)c1ccccc1`, the inhibitory constant (Ki) in experiment [1] worked out at 230 nM.
As to `CC(C)(C)OC(=O)N[C@H]1CCCCC/C=C\C2C[C@@]2(C(=O)NS(=O)(=O)C2CC2)NC(=O)[C@@H]2C[C@@H](OC(=O)N3Cc4cccc(F)c4C3)CN2C1=O` (single isomer, unassigned) [DANOPREVIR], in the experiment on Hepatitis C virus, the response was half-maximal at 2.1 nM (EC50).
On to `CC(C)(C)NC(=O)N[C@H](C(=O)N1C[C@H]2[C@@H]([C@H]1C(=O)NC(CC1CCC1)C(=O)C(N)=O)C2(C)C)C(C)(C)C` (some centres not stated) [BOCEPREVIR], for which the inhibition constant Ki in experiment [1] was 14 nM. This lies in the double-digit nanomolar range.
In experiment [1], `COc1ccc2c(O[C@@H]3C[C@H]4C(=O)N[C@]5(C(=O)O)C[C@H]5/C=C\CCCCC[C@H](NC(=O)OC5CCCC5)C(=O)N4C3)cc(-c3csc(NC(C)C)n3)nc2c1` [CILUPREVIR] came in with a Ki of 0.3 nM. In the experiment with Hepatitis C virus, this molecule displayed an EC50 of 4 nM.
Molecule `COc1ccc2c(O[C@@H]3C[C@H]4C(=O)N[C@]5(C(=O)NS(=O)(=O)C6CC6)C[C@H]5/C=C\CCCCN(C)C(=O)[C@@H]4C3)cc(-c3nc(C(C)C)cs3)nc2c1C` [SIMEPREVIR] had a Ki in experiment [1] of 0.36 nM.
With `CCC[C@H](NC(=O)[C@@H]1[C@H]2CCC[C@H]2CN1C(=O)[C@@H](NC(=O)[C@@H](NC(=O)c1cnccn1)C1CCCCC1)C(C)(C)C)C(=O)C(=O)NC1CC1` [TELAPREVIR], the affinity in experiment [1] corresponds to a Ki of 40 nM.
With `CC[C@@H]1C[C@]1(NC(=O)[C@@H]1C[C@@H]2CN1C(=O)[C@H](C(C)(C)C)NC(=O)OCC(C)(C)CCCCc1cccc3c1CN(C3)C(=O)O2)C(=O)NS(=O)(=O)C1CC1` [VANIPREVIR], the affinity in experiment [1] corresponds to a Ki of 0.06 nM. In addition, a half-maximal response in the experiment on Hepatitis C virus (EC50) required 5 nM.
